Insulin prom act: TRM-6 insulin promoter activation | TRM-6 cells, insulin promoter eGFP reporter, imaging; plate-scaled: unstimulated 0, stimulated control 100 | activation, % at 2 µM | AID 1296 | 0.81% of 130,000 active;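 active = activation at 2 µM above a set limit, confirmed on inspection of the cell images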;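 also: share of cells whose green reporter signal exceeds an intensity cutoff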
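System – human fetal islet-derived TRM-6 cells with tamoxifen-inducible insulin promoter–eGFP reporter · Amount – 1,000 cells per well · Schedule – overnight tamoxifen, then two-day compound incubation at 37 °C · Detection – high-content imaging of fixed cells with Hoechst nuclear stain · Read-out – percent cells above green-intensity threshold, converted to percent activation versus plate controls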
* = called active by the depositor. The entries come from a sample that favours hits as a whole.

SMILES | Insulin prom act
CCCNC(=O)CN(CCc1ccccc1)S(C)(=O)=O | 93*
COc1ccc(COn2c(=O)c(C)[n+]([O-])c3ccccc32)cc1OC | 86*
COc1ccc(C(=O)Nn2c(SCC(=O)c3ccc(Cl)cc3)nc3ccccc3c2=O)cc1 | -83
CC[N+]1=C(C)C(C)(C)c2cc(C)ccc21 | 488*
CCn1c(CSCc2ccc(F)cc2)nnc1SCC(=O)N1CCN(c2ccccc2)CC1 | 95*
C=CCn1c(=NC(=O)CN2C(=O)CCC2=O)sc2cc(S(N)(=O)=O)ccc21 | 0
Cc1nc2ccc(S(=O)(=O)NC(C(=O)NCc3cccs3)C(C)C)cc2s1 (centres undefined) | 250*
O=C(C1CCCO1)N1CCN(C(=S)Nc2ccccc2Cl)CC1 (centres undefined) | -10
Cc1ccc(-n2c(=O)c3ccccc3n(CC(=O)C(C)(C)C)c2=O)cc1 | -3
CCCCn1c(=O)c(CCC(=O)OCC(=O)NC(=O)NCCC(C)C)nc2ccccc21 | 0
CCOc1ccc(N2C(=O)/C(=C/c3cccs3)N(C)C2=S)cc1 | 0
O=C(CSc1nnc(SCc2cccc3ccccc23)s1)N/N=C/C=C/c1ccccc1[N+](=O)[O-] | 0
N/C(=N\OC(=O)CCCOc1ccccc1)c1ccncc1 | 10
Cc1cc(NC(=O)CSc2nc(-c3ccccc3)cs2)no1 | 103
CCC(C)(C)n1nnnc1C(c1ccc2ncccc2c1)N1CCN2CCCC2C1 (centres undefined) | -6
O=C(CSc1nnc(-c2ccco2)o1)c1ccccc1Cl | 0
O=C(c1ccc2ccccc2n1)N1CCN(c2ccccc2O)CC1 | 3
Cc1ccc(C2NNC(=O)C2NC(=O)c2ccccc2)cc1 (centres undefined) | 0
CCN(CCNC(=O)C1CCC(=O)N1Cc1ccc(C)cc1)c1ccccc1 (centres undefined) | 0
CCC(C)NC(=O)c1cc(C)no1 (centres undefined) | 121*
Fc1ccccc1CSc1nc2ccccc2[nH]1 | -74
CCCCN=C1NN=C(c2cc3ccccc3o2)CS1 | 8
O=C(Nc1cc(C(F)(F)F)ccc1N1CCOCC1)c1cncc(Br)c1 | -4
Cc1cccc(NC(=O)CSc2nc3ccccc3o2)c1 | -4
Cc1ccc(S(=O)(=O)Nc2ccccc2C(=O)Nc2nc(-c3ccc(F)cc3)cs2)cc1 | -5
SMILES | Insulin prom act
COc1ccc(-c2nc(N)n(S(=O)(=O)c3ccc(C)cc3)n2)cc1 | 8
CC(NS(=O)(=O)c1ccc(CCC(=O)NCc2cccnc2)cc1)c1ccccc1 (centres undefined) | 133
COc1ccc(C(=O)NC(=S)NC2CCSC2=O)cc1 (centres undefined) | 7
Nc1nnc(Cc2ccc(Cl)cc2Cl)s1 | 97*
Cc1ccc(-n2c(-c3cccc(C)c3)n[nH]c2=S)cc1 | -7
Oc1c(Cl)cc(Cl)c2cccnc12 | 9
COCCNC(=O)COc1ccc(Br)cc1Cl | -7
O=C(NCc1ccc(F)cc1)C(=O)NCC1OCCN1S(=O)(=O)c1cccs1 (centres undefined) | 0
O=C(Nc1sc2c(c1C(=O)N1CCOCC1)CCCCC2)c1cccnc1 | -9
CCOC(=O)C1CCCN(C(=O)C2CCN(S(=O)(=O)CC)CC2)C1 (centres undefined) | 3
CCOC(=O)C1(CCOc2ccccc2)CCN(Cc2ccc3nonc3c2)CC1 | 0
CCOC(=O)c1cnc(SCc2ccccc2)nc1N | 106
O=C(NCc1cccnc1)c1cccn1-c1ncc(C(F)(F)F)cc1Cl | -7
Cc1cccc(C)c1NC(=S)N=Nc1c(O)n(C)c2ccc(S(=O)(=O)N3CCOCC3)cc12 | 514*
Cc1c(Cl)cccc1-n1c(SCC(=O)NCc2ccccc2Cl)nnc1-c1ccncc1 | 0
COCCCn1cc(C(=O)c2cc(OC)ccc2OCC(=O)N2CCCCC2C)cc(C#N)c1=O (centres undefined) | 6
CCOc1ccc(CC(=O)OCn2nnc3ccccc3c2=O)cc1 | -9
Nc1c(-c2cccc([N+](=O)[O-])c2)nc2ccccn12 | -69
Cc1ccsc1/C=N\NC(=O)c1cc(C(C)(C)C)[nH]n1 | 0
Cc1ccc(C(=O)N(C)c2nnc(-c3ccncc3)s2)cc1 | 0
COc1ccc(C2Nc3ccccc3C(=O)N2c2ccccc2)cc1COc1ccccn1 (centres undefined) | 220*
CCN1CCN(C(=S)NC(C)c2ccccc2)CC1 (centres undefined) | 3
Cc1ccc(SCC(=O)NN2C(=O)c3ccccc3C2=O)cc1 | 8
COc1cccc(-n2nnc3c(=O)n(CC(=O)Nc4ccc(C)cc4)cnc32)c1 | 116
O=C(CNc1ccccc1)N/N=C/c1c[nH]c2ccccc12 | -7
SMILES | Insulin prom act
Cc1ccc(N=C/C(C(=O)C(F)(F)F)=C(\O)c2ccco2)cc1Cl | 3
CCOC(=O)Cc1csc(NC(=O)C(CC(C)C)NC(=O)C2CCCCC2)n1 (centres undefined) | 0
O=C(/C=C/c1ccccc1Cl)NCCc1ccc(F)cc1 | 3
O=C(CN1CCN(Cc2ccccc2Cl)CC1)N/N=C/C=C/c1ccccc1[N+](=O)[O-] | -3
CCC(Sc1nc(N)cc(N)n1)C(=O)O (centres undefined) | -5
O=C(c1ccco1)N(CCC(c1ccccc1)c1ccco1)Cc1ccccc1 (centres undefined) | 7
CCn1c(SCC(=O)Nc2ccc(S(=O)(=O)Nc3ccccn3)cc2)nnc1-c1ccncc1 | 569*
CC(C)(C)C1CCC(=NOC(=O)c2ccc(F)cc2)CC1 (centres undefined) | 0
S=c1[nH]nc(COc2ccc(Cl)cc2)n1C1CCCCC1 | 437*
COc1ccc(CNc2nc3nc(C)c(Cl)c(C)n3n2)cc1OC | 3
COc1ccc(C(=O)n2nc(C)cc2Nc2ccccc2)cc1 | 6
CCCCOc1ccccc1C1C(C(N)=O)=C(C)Nc2nnnn21 (centres undefined) | 493*
Nc1cccc(-c2ccc(CO)o2)c1 | 7
COc1cc(/C=N/Nc2snc(SC)c2C#N)ccc1O | 2
O=C(Nc1ccccc1C(=O)N1CCCC1)C1COc2ccccc2O1 (centres undefined) | -8
CC(NC(=O)Cc1c(F)cccc1Cl)C1CCCO1 (centres undefined) | -3
COc1ccc(C(=O)NC(=S)N2CCN(C)CC2)cc1Br | 0
O=C(O)C(Cc1c[nH]c2ccccc12)N1C(=O)C2C3c4ccccc4C(c4ccccc43)C2C1=O (centres undefined) | -6
COC(=O)c1cc(-c2ccc(Cl)cc2Cl)n[nH]1 | -78
COc1ccc(N2CCN(C(=O)CCNC(=O)c3ccccc3)CC2)cc1 | -5
Cc1cc(C)c2nc(N3CCC(C(=O)NCCCN4CCCCC4)CC3)sc2c1 | 513*
CCCn1c(CCC(=O)O)ccc1-c1cccs1 | -3
Cc1cc(=O)n2[nH]c(C(=O)O)nc2n1 | 77*
FC(F)(F)c1cnc(-c2cnc(-c3cccnc3)nc2)c(Cl)c1 | -2
Cc1cc(C)c2nc(SCC(=O)Nc3ccccc3N3CCOCC3)c(C#N)cc2c1 | 329
Cc1c(NC(=O)CN2C(=O)NC3(CCCCC3)C2=O)c(=O)n(-c2ccccc2)n1C | -8
Cc1c(OCc2ccccc2)c(=O)ccn1Cc1ccc(Cl)cc1 | 6
O=C(CSc1nnc(-c2ccncc2)o1)Oc1ccccc1 | 690*
